Assay results from ChEMBL document CHEMBL3580554, “Design, synthesis, and anticonvulsant activity of new hybrid compounds derived from 2-(2,5-dioxopyrrolidin-1-yl)propanamides and 2-(2,5-dioxopyrrolidin-1-yl)butanamides” (J Med Chem, 2015).

What was measured:
[1] = system: Mus musculus; assay: Anticonvulsant activity in Swiss mouse assessed as protection against seizures at 300 mg/kg, ip dosed 0.25 hrs before initiation of maximal electroconvulsions by maximal electroshock test; assay type: functional
In short: (§1)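 Mice were dosed i.p. at a fixed 300 or 100 mg/kg (6 Hz: 100 mg/kg only). Protection was then scored against MES, sc PTZ or 6 Hz seizures at pretreatment times of 0.25, 0.5, 1 and 2 h. Groups were four mice, scored as number protected / number tested. This also gives the time course and time of peak effect.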

[2] = system: Mus musculus; assay: Anticonvulsant activity in Swiss mouse assessed as protection against seizures at 100 mg/kg, ip dosed 0.25 hrs before initiation of maximal electroconvulsions by maximal electroshock test; assay type: functional; in short: as §1
[3] = system: Mus musculus; assay: Anticonvulsant activity in Swiss mouse assessed as protection against seizures at 100 mg/kg, ip dosed 1 hr before initiation of maximal electroconvulsions by maximal electroshock test; assay type: functional; in short: as §1
[4] = system: Mus musculus; assay: Anticonvulsant activity in Swiss mouse assessed as protection against seizures at 100 mg/kg, ip dosed 2 hrs before initiation of maximal electroconvulsions by maximal electroshock test; assay type: functional; in short: as §1
[5] = system: Mus musculus; assay: Anticonvulsant activity in Swiss mouse assessed as protection against seizures at 300 mg/kg, ip dosed 0.25 hrs before pentylenetetrazole challenge by subcutaneous pentylenetetrazole seizure test; assay type: functional; in short: as §1
[6] = system: Mus musculus; assay: Anticonvulsant activity in Swiss mouse assessed as protection against seizures at 300 mg/kg, ip dosed 0.5 hrs before pentylenetetrazole challenge by subcutaneous pentylenetetrazole seizure test; assay type: functional; in short: as §1
[7] = system: Mus musculus; assay: Anticonvulsant activity in Swiss mouse assessed as protection against seizures at 300 mg/kg, ip dosed 1 hr before pentylenetetrazole challenge by subcutaneous pentylenetetrazole seizure test; assay type: functional; in short: as §1
[8] = system: Mus musculus; assay: Anticonvulsant activity in Swiss mouse assessed as protection against seizures at 100 mg/kg, ip dosed 0.5 hrs before pentylenetetrazole challenge by subcutaneous pentylenetetrazole seizure test; assay type: functional; in short: as §1
[9] = system: Mus musculus; assay: Anticonvulsant activity in Swiss mouse assessed as protection against seizures at 100 mg/kg, ip dosed 1 hr before pentylenetetrazole challenge by subcutaneous pentylenetetrazole seizure test; assay type: functional; in short: as §1
[10] = system: Mus musculus; assay: Anticonvulsant activity in Swiss mouse assessed as protection against seizures at 100 mg/kg, ip dosed 2 hrs before pentylenetetrazole challenge by subcutaneous pentylenetetrazole seizure test; assay type: functional; in short: as §1
[11] = system: Mus musculus; assay: Anticonvulsant activity in Swiss mouse model of 6 Hz psychomotor seizure mode assessed as protection against seizures at 100 mg/kg, ip dosed 1 hr before 6 Hz electrical stimulation by 6 Hz test; assay type: functional; in short: as §1
[12] = species on record: Rattus norvegicus; assay: Inhibition of [3H]BTX binding to sodium channel site 2 in rat cerebral cortex synaptosomes at 1 uM incubated for 60 mins by scintillation counting based radioligand displacement assay; assay type: subcellular
In short: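 Synaptoneurosomal preparations from rat cerebral cortex were used. The read-out was inhibition of specific [3H]BTX binding to the voltage-sensitive sodium channel (site 2), expressed as % inhibition of control specific binding. Compounds were tested at 1, 10, 100 and 500 μM. Inhibition above 50% was taken as significant.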

[13] = species on record: Mus musculus; assay: Protective index, ratio of neurotoxic TD50 in Swiss mouse by Chimney test to anticonvulsant ED50 in Swiss mouse measured at 0.5 hrs of time to peak effect by maximal electroshock test
In short: (§2)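 Protective index was calculated as TD50 (chimney test, mouse, i.p.) divided by ED50 from the matching MES, sc PTZ or 6 Hz test, both taken at the time of peak effect.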

[14] = system: Mus musculus; assay: Anticonvulsant activity in ip dosed Swiss mouse assessed as protection against seizures measured at 0.5 hrs of time to peak effect by maximal electroshock test; assay type: functional
In short: (§3)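 Median effective doses (ED50, mg/kg) were determined i.p. in mice at the time of peak effect in the MES, sc PTZ or 6 Hz tests. Only compounds giving at least 50% protection at 100 mg/kg in that test were taken forward.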

[15] = system: Mus musculus; assay: Anticonvulsant activity in ip dosed Swiss mouse assessed as protection against seizures measured at 0.5 hrs of time to peak effect by subcutaneous pentylenetetrazole seizure test; assay type: functional; in short: as §3
[16] = system: Mus musculus; assay: Anticonvulsant activity in ip dosed Swiss mouse assessed as protection against seizures measured at 0.5 hrs of time to peak effect by 6 Hz test by 6 Hz psychomotor seizure test; assay type: functional; in short: as §3
[17] = system: Mus musculus; assay: Protective index, ratio of neurotoxic TD50 in Swiss mouse by Chimney test to anticonvulsant ED50 in Swiss mouse measured at 0.5 hrs of time to peak effect by subcutaneous pentylenetetrazole seizure test; assay type: functional; in short: as §2
[18] = system: Mus musculus; assay: Anticonvulsant activity in ip dosed Swiss mouse assessed as protection against seizures measured at 1 hr of time to peak effect by maximal electroshock test; assay type: functional
[19] = system: Mus musculus; assay: Anticonvulsant activity in ip dosed Swiss mouse assessed as protection against seizures measured at 1 hr of time to peak effect by subcutaneous pentylenetetrazole seizure test; assay type: functional
[20] = system: Mus musculus; assay: Anticonvulsant activity in ip dosed Swiss mouse assessed as protection against seizures measured at 1 hr of time to peak effect by 6 Hz test by 6 Hz psychomotor seizure test; assay type: functional
[21] = system: Mus musculus; assay: Protective index, ratio of neurotoxic TD50 in Swiss mouse by Chimney test to anticonvulsant ED50 in Swiss mouse measured at 1 hr of time to peak effect by subcutaneous pentylenetetrazole seizure test; assay type: functional; in short: as §2
[22] = Protective index, ratio of neurotoxic TD50 in Swiss mouse by Chimney test to anticonvulsant ED50 in Swiss mouse measured at 1 hr of time to peak effect by 6 Hz test by 6 Hz psychomotor seizure test; assay type: toxicity; settings: in vivo, read-out: Ratio TD50/ED50
In short: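 Neurotoxicity (TD50) estimated in mice i.p. by chimney test for motor coordination impairment; protective index calculated as TD50/ED50 for each seizure model.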

[23] = Toxicity against HEK293 cells assessed as reduction in cell viability after 48 hrs by EZ4U label based assay; settings: human
In short: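 HEK-293 human embryonic kidney cells were incubated with compound for 48 h and viability was then measured. Doxorubicin served as standard.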

[24] = Ratio of IC50 for test compound to IC50 for doxorubicin against HEK293 cells assessed as reduction in cell viability after 48 hrs by EZ4U label based assay; settings: human, read-out: Ratio IC50
[25] = system: Liver microsome; assay: Drug metabolism in human liver microsomes assessed as metabolite M2 formation at 50 uM in presence of NADPH regeneration system pre-incubated at 37 degC for 5 min and measured 2 hrs after post NADPH system addition by UPLC and LC-MS/MS method; assay type: ADME
In short: (§4)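 The compound was incubated 2 h with human liver microsomes. Metabolites were detected by full-scan chromatogram and identified by LC/MS from their [M+H]+ molecular masses.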

[26] = system: Liver microsome; assay: Drug metabolism in human liver microsomes assessed as metabolite M3 formation at 50 uM in presence of NADPH regeneration system pre-incubated at 37 degC for 5 min and measured 2 hrs after post NADPH system addition by UPLC and LC-MS/MS method; assay type: ADME; in short: as §4
[27] = system: Liver microsome; assay: Drug metabolism in human liver microsomes assessed as metabolite M4 formation at 50 uM in presence of NADPH regeneration system pre-incubated at 37 degC for 5 min and measured 2 hrs after post NADPH system addition by UPLC and LC-MS/MS method; assay type: ADME; in short: as §4
[28] = molecular target: CYP3A4 (Homo sapiens, UniProt P08684); assay: Inhibition of human recombinant CYP3A4 assessed as remaining enzyme activity by measuring conversion of luciferin-PPXE into D-luciferin at 25 uM by luminescence CYP3A4 P450-Glo assay relative to untreated control; assay type: ADME; settings: recombinant CYP3A4, probe luciferin-PPXE, read-out: Activity
CYP3A4, sequence (P08684 whole entry): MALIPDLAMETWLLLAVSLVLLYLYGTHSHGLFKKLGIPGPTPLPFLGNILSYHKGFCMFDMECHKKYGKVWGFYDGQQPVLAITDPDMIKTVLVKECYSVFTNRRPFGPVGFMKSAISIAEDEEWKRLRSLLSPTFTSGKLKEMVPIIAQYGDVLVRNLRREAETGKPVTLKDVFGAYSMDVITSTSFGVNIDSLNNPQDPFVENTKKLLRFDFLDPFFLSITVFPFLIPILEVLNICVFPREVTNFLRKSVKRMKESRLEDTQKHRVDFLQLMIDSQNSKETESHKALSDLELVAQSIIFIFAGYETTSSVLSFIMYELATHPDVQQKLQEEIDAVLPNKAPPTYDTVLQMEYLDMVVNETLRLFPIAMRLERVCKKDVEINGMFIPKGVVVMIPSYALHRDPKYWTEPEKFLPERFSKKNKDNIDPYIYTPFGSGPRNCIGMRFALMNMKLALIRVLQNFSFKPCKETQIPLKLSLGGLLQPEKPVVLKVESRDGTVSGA

SMILES: CC(C(=O)N1CCN(c2cccc(C(F)(F)F)c2)CC1)N1C(=O)CCC1=O (racemic)
- Activity [1]: 75%
- Activity [2]: 50%
- Activity [3]: 50%
- Activity [4]: 0%
- Activity [5]: 100%
- Activity [6]: 100%
- Activity [7]: 100%
- Activity [8]: 100%
- Activity [9]: 75%
- Activity [10]: 75%
- Activity [11]: 100%
- inhibition [12]: 3.5%
- Ratio TD50/ED50 [13]: >16.97
- ED50 [14]: 88.4 mg/kg
- ED50 [15]: 59.9 mg/kg
- ED50 [16]: 21 mg/kg
- Ratio TD50/ED50 [17]: >25.04
- ED50 [18]: 85.1 mg/kg
- ED50 [19]: 88.7 mg/kg
- ED50 [20]: 35 mg/kg
- Ratio TD50/ED50 [21]: 9.28
- selectivity ratio at 1 h [22]: 23.5
- IC50 at 48 h [23]: 50.7 µM
- selectivity ratio at 48 h [24]: 100
- Drug metabolism [25]: metabolite_detected
- Drug metabolism [26]: metabolite_detected
- Drug metabolism [27]: metabolite_detected
- activity at 25 µM [28]: 68.4%
